Positions of bridges follow the written chain, without caps; N, C: chain ends. Residues, ends and D or L forms follow the SMILES beside them. *: point of attachment. Octanoyl = CCCCCCCC(=O)*
Key:
[1] = molecular target: T1, Neuropilin-1 (Homo sapiens, UniProt O14786); assay: Binding affinity to N-terminal His6-tagged recombinant human NRP1-b1 domain expressed in Escherichia coli Rosetta Gami 2 (DE3) pLysS cells by SPR method
How it was run: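 Human NRP1-b1 (residues 273–427, His6-tagged) was amine-coupled to a CM5 chip at high and low density; an unmodified spot served as reference. Runs were at 25 °C in PBS with 0.05% P20 and 3% DMSO. Compound was tested as 2-fold dilutions from 16 µM to 31 nM with 60 s injections. KD was taken from steady-state responses, DMSO-corrected; mean ± SD of the two surfaces.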

[2] = in vivo; details: mouse, iv, 2.5 mg/kg
[3] = Half life in human plasma at 10 uM by MS/MS analysis; assay type: ADME, cell-free
[4] = molecular target: T1, Neuropilin-1; assay: Binding affinity to recombinant human NRP1 extracellular domain by SPR method
[5] = system: Mus musculus; assay: Cmax in BALB/c mouse at 2 mg/kg, iv administered as bolus dose by LC-MS method; assay type: ADME, organism-based; set-up: dose 2 mg/kg, route intravenous; details: in vivo
How it was run: (§1)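 Female BALB/c mice, 6–8 weeks old, received 2 mg/kg as a tail-vein bolus formulated in 7.5% DMSO. Blood was taken by cardiac puncture at 5, 15, 30, 60, 180 and 240 min. Plasma was separated by centrifugation, snap-frozen and assayed by LC-MS/MS with electrospray ionization.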

[6] = system: Mus musculus; assay: Volume of distribution in BALB/c mouse at 2 mg/kg, iv administered as bolus dose by LC-MS method; assay type: ADME, organism-based; details: in vivo; how it was run: as §1
[7] = system: Mus musculus; assay: Half life in BALB/c mouse at 2 mg/kg, iv administered as bolus dose by LC-MS method; assay type: ADME, organism-based; details: in vivo; how it was run: as §1
[8] = system: Mus musculus; assay: Tmax in BALB/c mouse at 2 mg/kg, iv administered as bolus dose by LC-MS method; assay type: ADME, organism-based; details: in vivo; how it was run: as §1
[9] = system: Mus musculus; assay: AUC (infinity) in BALB/c mouse at 2 mg/kg, iv administered as bolus dose by LC-MS method; assay type: ADME, organism-based; set-up: dose 2 mg/kg, route intravenous, time infinity; details: in vivo; how it was run: as §1

T1 sequence (O14786 whole entry, the tested form may be a part): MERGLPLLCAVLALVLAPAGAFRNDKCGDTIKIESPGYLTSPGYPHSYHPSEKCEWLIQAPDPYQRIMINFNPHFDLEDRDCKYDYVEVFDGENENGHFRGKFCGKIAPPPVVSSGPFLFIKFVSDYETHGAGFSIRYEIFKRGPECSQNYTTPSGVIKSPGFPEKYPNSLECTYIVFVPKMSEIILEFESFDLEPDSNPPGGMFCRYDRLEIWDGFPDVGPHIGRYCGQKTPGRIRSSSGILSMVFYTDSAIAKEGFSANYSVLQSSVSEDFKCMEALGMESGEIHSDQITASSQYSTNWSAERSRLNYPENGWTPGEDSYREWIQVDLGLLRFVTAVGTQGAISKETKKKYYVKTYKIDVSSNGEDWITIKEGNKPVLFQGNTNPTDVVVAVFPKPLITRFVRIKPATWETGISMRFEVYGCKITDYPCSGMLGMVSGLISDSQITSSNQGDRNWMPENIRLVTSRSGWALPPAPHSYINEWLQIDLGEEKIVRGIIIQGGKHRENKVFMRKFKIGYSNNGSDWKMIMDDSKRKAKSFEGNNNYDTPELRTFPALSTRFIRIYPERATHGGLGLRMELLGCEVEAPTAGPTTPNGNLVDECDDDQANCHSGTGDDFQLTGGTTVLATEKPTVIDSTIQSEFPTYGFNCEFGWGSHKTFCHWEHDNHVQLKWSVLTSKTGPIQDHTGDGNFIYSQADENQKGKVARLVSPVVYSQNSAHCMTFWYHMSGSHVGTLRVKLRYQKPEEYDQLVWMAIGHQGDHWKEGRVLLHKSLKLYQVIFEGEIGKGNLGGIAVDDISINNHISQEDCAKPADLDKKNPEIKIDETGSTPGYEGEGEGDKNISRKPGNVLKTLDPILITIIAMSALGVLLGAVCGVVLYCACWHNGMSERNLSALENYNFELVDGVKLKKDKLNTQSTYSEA

Row | Kd [1] | SMILES | also measured
1 | 2280 nM | N=C(N)NCCC[C@H](NC(=O)c1sccc1NS(=O)(=O)c1cc(-c2ccccc2CN2CCCCC2)cc2c1OCC2)C(=O)O | 
2 | 1410 nM | N#CCC1CCN(Cc2cccc(-c3cc4c(c(S(=O)(=O)Nc5ccsc5C(=O)N[C@@H](CCCNC(=N)N)C(=O)O)c3)OCC4)c2)CC1 | 
3 | 3760 nM | N=C(N)NCCC[C@H](NC(=O)c1sccc1NS(=O)(=O)c1cc(-c2cccc(CN3CCOCC3)c2)cc2c1OCC2)C(=O)O | 
4 | 4520 nM | CN(C)Cc1cccc(-c2cc3c(c(S(=O)(=O)Nc4ccsc4C(=O)N[C@@H](CCCNC(=N)N)C(=O)O)c2)OCC3)c1 | Cmax [5]: 1959.8 ng/mL; Vd [6]: 1052.61 mL/kg; t1/2 [7]: 40.8 min; Tmax [8]: 4.8 min; AUC [9]: 564.44 ng·h/mL

The remaining lines, values behind:

Row | SMILES | Kd [1] | also measured
5 | N=C(N)NCCC[C@H](NC(=O)c1sccc1NS(=O)(=O)c1cccc2nsnc12)C(=O)O |  | half-life [2]: 30 min
6 | CNC(=O)C1CCN(Cc2ccccc2-c2cc3c(c(S(=O)(=O)Nc4ccsc4C(=O)N[C@@H](CCCNC(=N)N)C(=O)O)c2)OCC3)CC1 | 3020 nM | 
7 | N=C(N)NCCC[C@H](NC(=O)c1sccc1NS(=O)(=O)c1cc(-c2cccc(CN3CCC(N4CCOCC4)CC3)c2)cc2c1OCC2)C(=O)O | 1380 nM | 
8 | CCCCCCCC(=O)N[C@@H](CO)C(=O)N[C@H]1CSSC[C@@H]2NC(=O)[C@H]([C@@H](C)O)NC(=O)[C@H](CCCNC(=N)N)NC(=O)[C@H](CCC(=O)O)NC(=O)[C@H](CC(N)=O)NC(=O)[C@H](CC(C)C)NC(=O)[C@H](CCC(=O)O)NC(=O)[C@H](CC(C)C)NC(=O)[C@H](CCC(N)=O)NC(=O)[C@H](CCCNC(=N)N)NC(=O)[C@H](C)NC(=O)[C@H](CCCCN)NC(=O)[C@H](CSSC[C@@H](C(=O)N[C@@H](CC(=O)O)C(=O)N[C@@H](CCCCN)C(=O)N3CCC[C@H]3C(=O)N[C@@H](CCCNC(=N)N)C(=O)N[C@@H](CCCNC(=N)N)C(N)=O)NC(=O)[C@H](CCCNC(=N)N)NC2=O)NC(=O)[C@H](CCCNC(=N)N)NC(=O)[C@H](CO)NC(=O)[C@H](CC(=O)O)NC(=O)[C@H]([C@@H](C)O)NC(=O)[C@H](CC(N)=O)NC(=O)[C@H](CCCCN)NC1=O (Octanoyl-SCKNTDSRCKARQLELNERTCRCDKPRR-NH2; disulfide 2-21, 9-23) |  | half-life at 10 µM [3]: < 5 min; Kd [4]: 76 nM
9 | CNC(=O)C1CCN(Cc2cccc(-c3cc4c(c(S(=O)(=O)Nc5ccsc5C(=O)N[C@@H](CCCNC(=N)N)C(=O)O)c3)OCC4)c2)CC1 | 1330 nM | 
10 | N=C(N)NCCC[C@H](NC(=O)c1sccc1NS(=O)(=O)c1cc(-c2ccccc2)cc2c1OCC2)C(=O)O | 14400 nM | 

— ChEMBL document CHEMBL4177756, “Small Molecule Neuropilin-1 Antagonists Combine Antiangiogenic and Antitumor Activity with Immune Modulation through Reduction of Transforming Growth Factor Beta (TGFβ) Production in Regulatory T-Cells” (J Med Chem, 2018)
